High-throughput results (PubChem)
Most compounds without a hit are left out; they make up all but 1.4% or so of the library.
APJ antagonist – blocks the human apelin receptor APJ | P35414 | CHO-K1 APJ beta-arrestin complementation, luminescence | inhibition, % at 20 µM | 330,000 tested, 0.32% active;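 active means inhibition above about 40% at 20 µM, limit read from the data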;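 further: cells challenged with 10 nM apelin-13 agonist together with compound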
APJ ag – agonists of human APJ apelin receptor | activation, % at 20 µM | P35414 | CHO-K1 APJ PathHunter beta-arrestin, luminescence; 0% DMSO wells, 100% apelin | 330,000 tested, 0.11% active;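 active means activation more than six SD over the plate average, tested at 20 µM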
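Test system: CHO-K1 APJ beta-arrestin complementation cell line | Compound: Single test compound dose, 20 µM final, 1% DMSO | Incubation: Compound 90 min 25 °C, reagent 1 h | Measured by: beta-gal luminescence | Read-out basis: APJ–arrestin association signal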
CCR6 antagonist – CCR6 (human) receptor antagonism; CHO-K1 CCR6 PathHunter beta-arrestin, luminescence, CCL20-stimulated; AID 493098; P51684; inhibition, % at 20 µM; 340,000 tested, 0.49% active;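 active means compounds whose inhibition of the agonist-driven luminescence signal at 20 µM reaches about 50%, limit read from the data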;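 further: cells stimulated with CCL20 at 14 nM final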
Target sequence (P51684 whole entry, looked up): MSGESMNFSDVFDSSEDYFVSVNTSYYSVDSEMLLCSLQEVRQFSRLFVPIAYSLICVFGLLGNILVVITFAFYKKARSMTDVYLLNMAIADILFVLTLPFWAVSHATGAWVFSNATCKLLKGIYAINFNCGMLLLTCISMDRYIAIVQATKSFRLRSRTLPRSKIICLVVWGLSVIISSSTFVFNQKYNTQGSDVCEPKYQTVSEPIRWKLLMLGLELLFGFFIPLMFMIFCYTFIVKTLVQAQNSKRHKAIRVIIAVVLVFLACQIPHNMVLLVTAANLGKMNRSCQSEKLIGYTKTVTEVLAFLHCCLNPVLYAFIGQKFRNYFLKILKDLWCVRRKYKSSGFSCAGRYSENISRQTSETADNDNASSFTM
CXCR6 block – blocks human CXCR6 beta-arrestin recruitment; 360,000 tested, 0.36% active; O00574; CHO-K1 PathHunter CXCR6 beta-arrestin, luminescence; inhibition, % at 20 µM; AID 602244; in the data active means inhibition above about 34%, passing the limit was not always enough;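 further: antagonist mode with CXCL16 agonist at 10 nM final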
A3G deaminase – APOBEC3G (human) deaminase inhibition; inhibition, % at 20 µM; recombinant A3G, ssDNA deamination FAM/TAMRA fluorescence; 330,000 tested, 0.28% active;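 active means inhibition of at least 40% at 20 µM, with no more than 30% in the related APOBEC3A deaminase screen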
A3A deaminase – human APOBEC3A DNA deaminase inhibition | P31941 | recombinant A3A, FAM/TAMRA ssDNA deamination fluorescence | inhibition, % at 20 µM | 330,000 tested, 0.41% active | AID 493011;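 active means at least 40% inhibition at 20 µM here, with at most 30% in a related deaminase screen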
Target sequence (P31941 whole entry, looked up): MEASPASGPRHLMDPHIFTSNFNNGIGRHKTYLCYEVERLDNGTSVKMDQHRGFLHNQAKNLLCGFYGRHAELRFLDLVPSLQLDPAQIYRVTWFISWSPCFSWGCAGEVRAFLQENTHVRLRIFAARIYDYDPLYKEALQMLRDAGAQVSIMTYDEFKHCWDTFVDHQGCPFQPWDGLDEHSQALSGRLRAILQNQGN
APOBEC3G confirm – confirmation of human APOBEC3G DNA deaminase inhibitors; shares compounds with A3G deaminase; recombinant A3G ssDNA deaminase, UDG/FAM-TAMRA fluorescence; inhibition, % at 20 µM; 890 tested, 72% active; AID 493152;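 active means inhibition reaching a set limit in any replicate at 20 µM, the limit being 80% of the first screen's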
UDG ctr A3G – E. coli UDG inhibition in APOBEC3G counter-screen. shares compounds with A3G deaminase. UDG counterscreen, FAM/TAMRA oligo fluorescence. AID 504715. 710 tested, under 10 active. inhibition, % at 20 µM;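 active means compounds giving 40% or more inhibition at 20 µM in any one of the three replicates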;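 further: inhibitors lower the FAM signal released by uracil excision and alkaline cleavage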
Large screens that a line does not name were inactive (follow-up assays come after a bar, where shown).

Cc1cc(=O)[nH]c(N/N=C/c2ccccc2C(F)(F)F)n1	none
COc1ccccc1CCC(=O)OCC(=O)N1c2ccccc2NC(=O)C1(C)C	none
O=S(=O)(Cc1ccccc1)N=Nc1c(O)[nH]c2ccc(Br)cc12	A3G deaminase 51 | APOBEC3G confirm 68 | UDG ctr A3G inactive
CCOc1ccc(OCCN2C(=O)c3ccccc3C2=O)cc1	none
CCOc1ccc(NC(=S)N(CCc2c(C)[nH]c3ccc(C)cc23)Cc2cccnc2)cc1	none
Cc1nc2c(=O)[nH]c(=S)n(C)c2nc1C	A3G deaminase 52 | APOBEC3G confirm inactive | UDG ctr A3G inactive
COC(=O)c1ccc(COc2ccc(CNCc3ccc(Cl)cc3)cc2)cc1	none
N#CC1C(=O)NC(=O)C(C#N)C12CCCc1sccc12 (stereo unspecified)	none (no result: APJ antagonist, APJ ag, CCR6 antagonist, A3G deaminase, A3A deaminase)
O=C(C[n+]1ccc2ccccc2c1)c1cccc2ccccc12	none
CCN1/C(=C/c2ccc3cc(C)cc(C)c3[n+]2CC)Sc2cc(C)ccc21	none (no result: APJ antagonist, APJ ag, A3G deaminase, A3A deaminase)
CCSc1nc2sc3c(c2c(=O)[nH]1)CCCC3	none
COc1ccc(Cl)cc1NC(=O)NC1CCCCC1	A3G deaminase 46.1 | APOBEC3G confirm 27.3 | UDG ctr A3G inactive
CCOC(=O)c1sc(N/N=C/c2ccccc2)nc1C	A3G deaminase 53.3 | APOBEC3G confirm 63.9 | UDG ctr A3G inactive
C=C(C)C(=O)Nc1cccc(C2=NOC3(C2)C[C@@H](C(N)=O)N(C(=O)/C=C/C=C/C)C3)c1 (stereo partly specified)	A3G deaminase 89.4 | APOBEC3G confirm 93.4 | UDG ctr A3G inactive
O=C(O)COc1ccccc1/C=N/NC(=O)Cc1ccccc1	none
O=C1C(=O)N(CCO)C(c2ccc(Br)cc2)/C1=C(\O)c1ccccc1 (stereo unspecified)	A3G deaminase 45 | APOBEC3G confirm inactive | UDG ctr A3G inactive
CCOC(=O)c1c(N)sn(-c2ccccc2C)c1=S	A3G deaminase 57 | APOBEC3G confirm 54 | UDG ctr A3G inactive
c1ccc(OCc2nnc3sc(-c4cccs4)nn23)cc1	A3G deaminase 67.3 | APOBEC3G confirm 34.2 | UDG ctr A3G inactive
CC(=O)Nc1cc(Br)ccc1O	none
Cc1cc(-c2n[nH]c(=S)n2/N=C/C=C/c2ccccc2)n[nH]1	A3G deaminase 46 | APOBEC3G confirm 72 | UDG ctr A3G inactive
Clc1ccc(N/N=C/c2cccnc2)cc1	A3G deaminase 40 | APOBEC3G confirm inactive | UDG ctr A3G inactive
C/C(=N\Nc1cccc2cccnc12)c1ccc(N)cc1	A3G deaminase 58 | APOBEC3G confirm inactive
CN(C)CCn1c2c(c(SCC(=O)Nc3ccccc3)nc1=O)CCCC2	none
COc1cccc(/C=N/n2c(-c3cc(C)[nH]n3)n[nH]c2=S)c1	A3G deaminase 49 | APOBEC3G confirm 83 | UDG ctr A3G inactive
COc1ccc(C2=CC(=O)C[C@H](c3ccc(Cl)cc3)C2)cn1	none
Cc1ccc(N=Nc2c(O)[nH]c3ccc(F)cc23)cc1	none
CSCCC(NC(=O)COc1ccccc1)C(=O)N1CCN(c2ccccc2Cl)CC1 (stereo unspecified)	none
c1cc(SSc2ccncc2)ccn1	A3G deaminase 65 | APOBEC3G confirm 71
COC(=O)c1ccc(C2N=C(c3cccs3)CC(c3ccccc3O)N2)cc1 (stereo unspecified)	none
Cc1cc(C)cc(-n2c(SCC(=O)Nc3cccc(S(=O)(=O)NC4=NCCCCC4)c3)nc3ccccc3c2=O)c1	none
O=c1c2c([N+](=O)[O-])cc([N+](=O)[O-])cc2sn1-c1ccc(Br)cc1	CCR6 antagonist 50, A3G deaminase 75 | APOBEC3G confirm 72
Cc1ccc(C)c(NC(=O)NNC(=O)CCc2ccccc2)c1	none
Cc1cc(O)c(/C=N/Nc2ccccc2Cl)c(=O)o1	A3G deaminase 47 | APOBEC3G confirm inactive | UDG ctr A3G inactive
Cc1c(NC(=O)COC(=O)CSc2ccc(C(N)=O)cc2[N+](=O)[O-])c(=O)n(-c2ccccc2)n1C	none
CC(=O)NCCC(=O)Nc1nc(-c2c[nH]c3ccccc23)cs1	A3G deaminase 79 | APOBEC3G confirm inactive | UDG ctr A3G inactive
Cc1nnc(SCC(=O)N2CCN(Cc3ccccc3)CC2)s1	none
C=C(C)C(=O)Nc1cccc(C2=NOC3(C2)C[C@@H](C(N)=O)N(C(=O)/C(C)=C/C)C3)c1 (stereo partly specified)	A3G deaminase 86.2 | APOBEC3G confirm 94.6
C[C@@H]1[C@H]2[C@@H](O[C@@H]3O[C@H](CO)[C@@H](O)[C@H](O)[C@H]3O)OC=C(C(=O)O)[C@H]2C[C@@H]1O	none
Cc1ccc(/C=C/S(=O)(=O)NCC(=O)OCC(=O)Nc2ccc(C(N)=O)cc2)cc1	none
S=c1[nH]nc(-c2ccncc2)n1/N=C/C=C/c1ccccc1	A3G deaminase 63 | APOBEC3G confirm 90 | UDG ctr A3G inactive
CCC1CCc2c(sc(NC(=O)c3cnccn3)c2C(N)=O)C1 (stereo unspecified)	A3G deaminase 57.9 | APOBEC3G confirm inactive | UDG ctr A3G inactive
COc1ccc(Cl)cc1NC(=O)c1ccccc1C	A3G deaminase 40.7 | APOBEC3G confirm inactive
CSCc1ccc(C(=O)NCc2ccc(F)cc2)cc1	none
O=C1c2ccccc2C(c2nnnn2-c2ccc3c(c2)OCCO3)N1Cc1ccco1 (stereo unspecified)	none (no result: APJ antagonist, APJ ag, CCR6 antagonist, A3G deaminase, A3A deaminase)
C=C(C)C(=O)Nc1cccc(C2=NOC3(C2)C[C@@H](C(N)=O)N(C(=O)CC(c2ccccc2)c2ccccc2)C3)c1 (stereo partly specified)	A3G deaminase 69.9 | APOBEC3G confirm 71.2 | UDG ctr A3G inactive
O=C(Nc1ccc(F)c(Cl)c1)c1cc(C2CCCCN2C(=O)CCc2ccccc2)on1 (stereo unspecified)	none (no result: APJ antagonist, APJ ag, CCR6 antagonist, A3G deaminase, A3A deaminase)
Cn1c(-c2ccc(C(C)(C)C)cc2)n[nH]c1=S	A3G deaminase 41 | APOBEC3G confirm 73 | UDG ctr A3G inactive
CN(C)c1cccc(NC(=O)C2(C)CC2(Cl)Cl)c1 (stereo unspecified)	none
C=CCn1c(SCC(=O)NC2CCCCC2)nc2ccccc2c1=O	none
CC(=O)N(C1=C(Cl)C(=O)c2ccccc2C1=O)C1CCCCC1	CCR6 antagonist 115.1, CXCR6 block 39.8, A3G deaminase 83.3 | APOBEC3G confirm 91.8 | UDG ctr A3G inactive
CN(C)S(=O)(=O)c1cccc(NC(=O)c2ccc(NS(=O)(=O)c3cccs3)cc2)c1	none
